Data reported in ChEMBL document CHEMBL2311276, “Synthesis of amidine and bis amidine derivatives and their evaluation for anti-inflammatory and anticancer activity” (Eur J Med Chem, 2013).

What was measured:
PA-1 [1] = assay: Cytotoxicity against human PA1 cells assessed as growth inhibition at 1 x 10 '-5 M after 24 hrs by MTT assay; assay type: functional; conditions: PA-1, 24 h, read-out: GI
Outline: (§1)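 MTT screen at a single concentration of 1 × 10⁻⁵ M, 24 h exposure. Seeding was 5 × 10³ cells/well in RPMI-1640 with 2 mM glutamine. Vehicle was 0.1% final DMSO. MTT was added for 4 h at 37 °C, formazan dissolved in DMSO/glycine buffer (pH 10.5), and A570 read. Percent growth inhibition was calculated against vehicle-treated cells; triplicate, mean of three independent experiments.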

T47D [2] = assay: Cytotoxicity against human T47D cells assessed as growth inhibition at 1 x 10 '-5 M after 24 hrs by MTT assay; assay type: functional; conditions: read-out: GI; outline: as §1
HCT-15 [3] = assay: Cytotoxicity against human HCT15 cells assessed as growth inhibition at 1 x 10 '-5 M after 24 hrs by MTT assay; assay type: functional; conditions: HCT-15, 24 h, read-out: GI; outline: as §1
Rattus norvegicus = assay: Antiinflammatory activity in Charles Foster albino rat assessed as inhibition of carrageenan-induced paw edema at 50 mg/kg, po administered 30 mins before carrageenan challenge measured after 1 to 3 hrs by plethysmometer analysis; assay type: functional
Outline: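 Rats of both sexes (120–160 g; pregnant females excluded), five per group, were dosed orally at 50 mg/kg. After 30 min, 0.20 mL of freshly prepared 1% carrageenan in 0.9% NaCl was injected into the plantar aponeurosis of the hind paw. Paw volume was read by water plethysmometer before and 1–3 h later. Percent inhibition was taken against a carrageenan-only control group of five rats.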

HepG2 [4] = assay: Cytotoxicity against human HepG2 cells assessed as growth inhibition at 1 x 10 '-5 M after 24 hrs by MTT assay; assay type: functional; conditions: HepG2, 24 h, read-out: GI; outline: as §1
NCI-H522 [5] = assay: Cytotoxicity against human NCI-H522 cells assessed as growth inhibition at 1 x 10 '-5 M after 24 hrs by MTT assay; assay type: functional; conditions: NCI-H522, 24 h, read-out: GI; outline: as §1
COS-1 = assay: Cytotoxicity against african green monkey COS1 cells after 24 hrs by MTT assay; assay type: cell-based; conditions: Chlorocebus aethiops, COS-1, 24 h
PA-1 [6] = assay: Cytotoxicity against human PA1 cells after 24 hrs by MTT assay; assay type: functional, cell-based; conditions: PA-1, 24 h
Outline: (§2)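 Cell lines came from NCCS Pune and were grown in RPMI-1640 with 2 mM glutamine, pH 7.4. Cells were seeded at 5 × 10³ per well and exposed to serial dilutions in DMSO for 24 h, with 0.1% final DMSO as vehicle control. MTT (5 mg/ml) was added for 4 h at 37 °C. Formazan was dissolved in DMSO plus Sorensen glycine buffer (pH 10.5) and read at 570 nm. IC50 came from % inhibition versus vehicle; triplicate, mean ± SD of three experiments.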

T47D [7] = assay: Cytotoxicity against human T47D cells after 24 hrs by MTT assay; assay type: functional, cell-based; outline: as §2
HCT-15 [8] = assay: Cytotoxicity against human HCT15 cells after 24 hrs by MTT assay; assay type: functional, cell-based; conditions: HCT-15, 24 h; outline: as §2
HepG2 [9] = assay: Cytotoxicity against human HepG2 cells after 24 hrs by MTT assay; assay type: functional, cell-based; conditions: HepG2, 24 h; outline: as §2
NCI-H522 [10] = assay: Cytotoxicity against human NCI-H522 cells after 24 hrs by MTT assay; assay type: functional, cell-based; conditions: NCI-H522, 24 h; outline: as §2

| Structure (SMILES) | inhibition of growth at 10 µM (PA-1 [1]) [%] | inhibition of growth at 10 µM (T47D [2]) [%] | inhibition of growth at 10 µM (HCT-15 [3]) [%] | inhibition in vivo at 50 mg/kg (Rattus norvegicus) [%] | inhibition of growth at 10 µM (HepG2 [4]) [%] | inhibition of growth at 10 µM (NCI-H522 [5]) [%] | IC50 (COS-1) [µM] | IC50 (PA-1 [6]) [µM] | IC50 (T47D [7]) [µM] | IC50 (HCT-15 [8]) [µM] | IC50 (HepG2 [9]) [µM] | IC50 (NCI-H522 [10]) [µM] |
| --- | --- | --- | --- | --- | --- | --- | --- | --- | --- | --- | --- | --- |
| N=C(Nc1ccc(-c2ccc(NC(=N)c3ccccn3)cc2)cc1)c1ccccn1 | 37 | 2 | 16 | 26 | 23 | 32 |  |  |  |  |  |  |
| O=P1(N(CCCl)CCCl)NCCCO1 (stereo not drawn) [CYCLOPHOSPHAMIDE ANHYDROUS] | 12 | 9 | 4 |  | 18 | 11 | 125 | 64.1 | 70.1 | 74.3 | 55.3 | 67.9 |
| N=C(NCCCN1CCN(CCCNC(=N)c2ccncc2)CC1)c1ccncc1 | 13 | 2 | 9 | 31 | 6 | 31 |  |  |  |  |  |  |
| N=C(NCc1cccnc1)c1ccncc1 | 21 | 22 | 22 | 0 | 20 | 7 |  |  |  |  |  |  |
| N=C(NCCCCNC(=N)c1cnccn1)c1cnccn1 | 15 | 19 | 9 | 37 | 17 | 5 |  |  |  |  |  |  |
| N=C(NCCN1CCNCC1)c1cnccn1 | 36 | 22 | 28 | 20 | 23 | 9 |  |  |  |  |  |  |
| N=C(Nc1ccc(-c2ccc(NC(=N)c3ccncc3)cc2)cc1)c1ccncc1 | 7 | 12 | 3 | 15 | 48 | 36 | 50 | 42.5 | 34.1 | 124 | 11.9 | 13.4 |
| O=c1[nH]cc(F)c(=O)[nH]1 [FLUOROURACIL] | 22 | 15 | 19 |  | 32 | 13 | 110 | 39.5 | 51.8 | 45 | 29.9 | 56.8 |
| N=C(NCCN1CCNCC1)c1ccccn1 | 40 | 14 | 24 | 11 | 27 | 8 |  |  |  |  |  |  |
| N=C(NCCN1CCOCC1)c1ccncc1 | 43 | 12 | 17 | 28 | 9 | 11 |  |  |  |  |  |  |
| N=C(NCc1cccnc1)c1cnccn1 | 23 | 23 | 3 | 18 | 26 | 11 |  |  |  |  |  |  |
| CC(C)Cc1ccc(C(C)C(=O)O)cc1 (stereo not drawn) [IBUPROFEN] |  |  |  | 39 |  |  |  |  |  |  |  |  |
| N=C(NCCCCNC(=N)c1ccncc1)c1ccncc1 | 10 | 27 | 5 | 15 | 50 | 20 | 246 | 49.2 | 43 | 87.8 | 11.2 | 36.6 |
| N=C(Nc1ccc(-c2ccc(NC(=N)c3cnccn3)cc2)cc1)c1cnccn1 | 43 | 14 | 45 | 31 | 37 | 43 | 100 | 17.1 | 62.4 | 11.9 | 20.3 | 14.1 |
| C[C@@H]1C[C@@H]([C@H](O)CC2CC(=O)NC(=O)C2)C(=O)[C@@H](C)C1 [CYCLOHEXIMIDE] | 34 | 11 | 16 |  | 18 | 9 | 128 | 40.6 | 65.1 | 54.1 | 57.1 | 60.1 |
| N=C(NCCCN1CCN(CCCNC(=N)c2ccccn2)CC1)c1ccccn1 | 31 | 39 | 31 | 38 | 34 | 39 | 203 | 39.7 | 22.5 | 25.1 | 20.8 | 22 |
| N=C(NCCN1CCNCC1)c1ccncc1 | 46 | 6 | 13 | 0 | 10 | 17 | 147 | 19.3 | 184 | 35.4 | 191 | 35.3 |
| N=C(NCCCCNC(=N)c1ccccn1)c1ccccn1 | 27 | 29 | 5 | 14 | 26 | 38 |  |  |  |  |  |  |
| N=C(NCc1cccnc1)c1ccccn1 | 36 | 23 | 23 | 10 | 42 | 9 |  |  |  |  |  |  |
| N=C(NCCCN1CCN(CCCNC(=N)c2cnccn2)CC1)c1cnccn1 | 26 | 28 | 12 | 27 | 22 | 15 |  |  |  |  |  |  |
| N=C(NCCN1CCOCC1)c1ccccn1 | 43 | 21 | 12 | 0 | 40 | 31 |  |  |  |  |  |  |
| N=C(NCCN1CCOCC1)c1cnccn1 | 51 | 13 | 6 | 15 | 52 | 35 | 173 | 13.6 | 55.4 | 78.3 | 9.4 | 18.2 |
